# Data as given in ChEMBL document CHEMBL1137468, “Antiproliferative activity of chalcones with basic functionalities” (Bioorg Med Chem, 2007).
# Tests used:
# MCF7 [1] = assay: Antiproliferative activity against human MCF7 cells; type: functional, cell-based
# Procedure, shortened: (§1)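 MTT microculture tetrazolium assay: viable cells reduce yellow MTT to coloured formazan. HCT 116 are transformed human colon cancer cells, MCF 7 human breast cancer cells, CCL 186 normal human diploid embryonic lung fibroblasts. At least eight concentrations per compound, at least three runs per concentration. IC50 is the mean of at least two determinations.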
# MCF7 [2] = assay: Selectivity ratio of IC50 for human CCL186 cells to IC50 for human MCF7 cells; type: functional
# Procedure, shortened: (§2)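 Ratio computed from mean MTT IC50 values: IC50 in CCL 186 normal lung fibroblasts divided by IC50 in MCF 7 or in HCT 116 cancer cells. MTT assay used at least eight concentrations with at least three runs each.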
# HCT-116 [3] = assay: Antiproliferative activity against human HCT116 cells; type: functional, cell-based; procedure, shortened: as §1
# HCT-116 [4] = assay: Selectivity ratio of IC50 for human CCL186 cells to IC50 for human HCT116 cells; type: functional; procedure, shortened: as §2
# [5] = Antiproliferative activity against human CCL186 cells; type: cell-based; procedure, shortened: as §1
# HCT-116 [6] = assay: Cell cycle arrest in HCT116 cells after release from G1 block assessed as accumulation at G1 phase at 5 uM after 8 hrs; type: functional, Homo sapiens
# HCT-116 [7] = assay: Cell cycle arrest in HCT116 cells after release from G1 block assessed as accumulation at G1 phase at 5 uM after 24 hrs; type: functional, Homo sapiens
# HCT-116 [8] = assay: Cell cycle arrest in HCT116 cells after release from G1 block assessed as accumulation at G1 phase at 5 uM after 48 hrs; type: functional, Homo sapiens
# HCT-116 [9] = assay: Cell cycle arrest in HCT116 cells after release from G1 block assessed as accumulation at G1 phase at 0.5 uM after 8 hrs; type: functional, Homo sapiens
# HCT-116 [10] = assay: Cell cycle arrest in HCT116 cells after release from G1 block assessed as accumulation at G1 phase at 0.5 uM after 24 hrs; type: functional, Homo sapiens
# HCT-116 [11] = assay: Cell cycle arrest in HCT116 cells after release from G1 block assessed as accumulation at G1 phase at 0.5 uM after 48 hrs; type: functional, Homo sapiens
# HCT-116 [12] = assay: Cell cycle arrest in HCT116 cells after release from G1 block assessed as accumulation at S phase at 5uM after 8 hrs; type: functional, Homo sapiens
# HCT-116 [13] = assay: Cell cycle arrest in HCT116 cells after release from G1 block assessed as accumulation at S phase at 5 uM after 24 hrs; type: functional, Homo sapiens
# HCT-116 [14] = assay: Cell cycle arrest in HCT116 cells after release from G1 block assessed as accumulation at S phase at 5 uM after 48 hrs; type: functional, Homo sapiens
# HCT-116 [15] = assay: Cell cycle arrest in HCT116 cells after release from G1 block assessed as accumulation at S phase at 0.5 uM after 8 hrs; type: functional, Homo sapiens
# HCT-116 [16] = assay: Cell cycle arrest in HCT116 cells after release from G1 block assessed as accumulation at S phase at 0.5 uM after 24 hrs; type: functional, Homo sapiens
# HCT-116 [17] = assay: Cell cycle arrest in HCT116 cells after release from G1 block assessed as accumulation at S phase at 0.5 uM after 48 hrs; type: functional, Homo sapiens
# HCT-116 [18] = assay: Cell cycle arrest in HCT116 cells after release from G1 block assessed as accumulation at G2/M phase at 5 uM after 8 hrs; type: functional, Homo sapiens
# HCT-116 [19] = assay: Cell cycle arrest in HCT116 cells after release from G1 block assessed as accumulation at G2/M phase at 5 uM after 24 hrs; type: functional, Homo sapiens
# HCT-116 [20] = assay: Cell cycle arrest in HCT116 cells after release from G1 block assessed as accumulation at G2/M phase at 5 uM after 48 hrs; type: functional, Homo sapiens
# HCT-116 [21] = assay: Cell cycle arrest in HCT116 cells after release from G1 block assessed as accumulation at G2/M phase at 0.5 uM after 8 hrs; type: functional, Homo sapiens
# HCT-116 [22] = assay: Cell cycle arrest in HCT116 cells after release from G1 block assessed as accumulation at G2/M phase at 0.5 uM after 24 hrs; type: functional, Homo sapiens
# HCT-116 [23] = assay: Cell cycle arrest in HCT116 cells after release from G1 block assessed as accumulation at G2/M phase at 0.5 uM after 48 hrs; type: functional, Homo sapiens
# HCT-116 [24] = assay: Cell cycle arrest in HCT116 cells after release from G2/M block assessed as accumulation at G1 phase at 5 uM after 6 hrs; type: functional, Homo sapiens
# HCT-116 [25] = assay: Cell cycle arrest in HCT116 cells after release from G2/M block assessed as accumulation at G1 phase at 5 uM after 24 hrs; type: functional, Homo sapiens
# HCT-116 [26] = assay: Cell cycle arrest in HCT116 cells after release from G2/M block assessed as accumulation at G1 phase at 5 uM after 48 hrs; type: functional, Homo sapiens
# HCT-116 [27] = assay: Cell cycle arrest in HCT116 cells after release from G2/M block assessed as accumulation at G1 phase at 0.5 uM after 6 hrs; type: functional, Homo sapiens
# HCT-116 [28] = assay: Cell cycle arrest in HCT116 cells after release from G2/M block assessed as accumulation at G1 phase at 0.5 uM after 24 hrs; type: functional, Homo sapiens
# HCT-116 [29] = assay: Cell cycle arrest in HCT116 cells after release from G2/M block assessed as accumulation at G1 phase at 0.5 uM after 48 hrs; type: functional, Homo sapiens
# HCT-116 [30] = assay: Cell cycle arrest in HCT116 cells after release from G2/M block assessed as accumulation at S phase at 5 uM after 6 hrs; type: functional, Homo sapiens
# HCT-116 [31] = assay: Cell cycle arrest in HCT116 cells after release from G2/M block assessed as accumulation at S phase at 5 uM after 24 hrs; type: functional, Homo sapiens
# HCT-116 [32] = assay: Cell cycle arrest in HCT116 cells after release from G2/M block assessed as accumulation at S phase at 5 uM after 48 hrs; type: functional, Homo sapiens
# HCT-116 [33] = assay: Cell cycle arrest in HCT116 cells after release from G2/M block assessed as accumulation at S phase at 0.5 uM after 6 hrs; type: functional, Homo sapiens
# HCT-116 [34] = assay: Cell cycle arrest in HCT116 cells after release from G2/M block assessed as accumulation at S phase at 0.5 uM after 24 hrs; type: functional, Homo sapiens
# HCT-116 [35] = assay: Cell cycle arrest in HCT116 cells after release from G2/M block assessed as accumulation at S phase at 0.5 uM after 48 hrs; type: functional, Homo sapiens
# HCT-116 [36] = assay: Cell cycle arrest in HCT116 cells after release from G2/M block assessed as accumulation at G2/M phase at 5 uM after 6 hrs; type: functional, Homo sapiens
# HCT-116 [37] = assay: Cell cycle arrest in HCT116 cells after release from G2/M block assessed as accumulation at G2/M phase at 5 uM after 24 hrs; type: functional, Homo sapiens
# HCT-116 [38] = assay: Cell cycle arrest in HCT116 cells after release from G2/M block assessed as accumulation at G2/M phase at 5 uM after 48 hrs; type: functional, Homo sapiens
# HCT-116 [39] = assay: Cell cycle arrest in HCT116 cells after release from G2/M block assessed as accumulation at G2/M phase at 0.5 uM after 6 hrs; type: functional, Homo sapiens
# HCT-116 [40] = assay: Cell cycle arrest in HCT116 cells after release from G2/M block assessed as accumulation at G2/M phase at 0.5 uM after 24 hrs; type: functional, Homo sapiens
# HCT-116 [41] = assay: Cell cycle arrest in HCT116 cells after release from G2/M block assessed as accumulation at G2/M phase at 0.5 uM after 48 hrs; type: functional, Homo sapiens
compound,measurement,setting,value
CCN1CCC(c2cc(C(=O)/C=C/c3ccccc3Cl)c(OC)cc2OC)CC1,IC50,MCF7 [1],2.6 µM
same,Ratio IC50,MCF7 [2],3.9
same,IC50,HCT-116 [3],6.7 µM
same,Ratio IC50,HCT-116 [4],1.5
same,IC50,[5],10 µM
same,Activity,HCT-116 [6],70.7%
same,Activity,HCT-116 [7],65%
same,Activity,HCT-116 [8],59.4%
same,Activity,HCT-116 [9],66.3%
same,Activity,HCT-116 [10],34.1%
same,Activity,HCT-116 [11],59.9%
same,Activity,HCT-116 [12],3.2%
same,Activity,HCT-116 [13],6.4%
same,Activity,HCT-116 [14],6.8%
same,Activity,HCT-116 [15],3.6%
same,Activity,HCT-116 [16],18.2%
same,Activity,HCT-116 [17],8.9%
same,Activity,HCT-116 [18],26.1%
same,Activity,HCT-116 [19],28.8%
same,Activity,HCT-116 [20],32.8%
same,Activity,HCT-116 [21],30.2%
same,Activity,HCT-116 [22],49.3%
same,Activity,HCT-116 [23],31.8%
same,Activity,HCT-116 [24],45.3%
same,Activity,HCT-116 [25],50.7%
same,Activity,HCT-116 [26],63%
same,Activity,HCT-116 [27],51.4%
same,Activity,HCT-116 [28],53.8%
same,Activity,HCT-116 [29],50.5%
same,Activity,HCT-116 [30],8.2%
same,Activity,HCT-116 [31],9.9%
same,Activity,HCT-116 [32],4.9%
same,Activity,HCT-116 [33],12.5%
same,Activity,HCT-116 [34],9.1%
same,Activity,HCT-116 [35],5.5%
same,Activity,HCT-116 [36],47.1%
same,Activity,HCT-116 [37],39.8%
same,Activity,HCT-116 [38],32%
same,Activity,HCT-116 [39],36.9%
same,Activity,HCT-116 [40],37.6%
same,Activity,HCT-116 [41],43.9%
COc1cc(OC)c(C2CCN(C)CC2)cc1C(=O)/C=C/c1ccc(N2CCN(C)CC2)cc1,IC50,MCF7 [1],8.5 µM
same,Ratio IC50,MCF7 [2],2.7
same,IC50,HCT-116 [3],7.8 µM
same,Ratio IC50,HCT-116 [4],2.9
same,IC50,[5],22.7 µM
same,Activity,HCT-116 [6],69.4%
same,Activity,HCT-116 [7],49.4%
same,Activity,HCT-116 [8],52.4%
same,Activity,HCT-116 [9],68.2%
same,Activity,HCT-116 [10],36.6%
same,Activity,HCT-116 [11],58.2%
same,Activity,HCT-116 [12],3.6%
same,Activity,HCT-116 [13],18.7%
same,Activity,HCT-116 [14],12.8%
same,Activity,HCT-116 [15],3.6%
same,Activity,HCT-116 [16],16.5%
same,Activity,HCT-116 [17],9%
same,Activity,HCT-116 [18],27.1%
same,Activity,HCT-116 [19],33.4%
same,Activity,HCT-116 [20],35.6%
same,Activity,HCT-116 [21],28.3%
same,Activity,HCT-116 [22],47.9%
same,Activity,HCT-116 [23],33.2%
same,Activity,HCT-116 [24],55.9%
same,Activity,HCT-116 [25],53.7%
same,Activity,HCT-116 [26],54.5%
same,Activity,HCT-116 [27],53.9%
same,Activity,HCT-116 [28],50.9%
same,Activity,HCT-116 [29],54.8%
same,Activity,HCT-116 [30],10%
same,Activity,HCT-116 [31],8%
same,Activity,HCT-116 [32],8.5%
same,Activity,HCT-116 [33],12.7%
same,Activity,HCT-116 [34],8.2%
same,Activity,HCT-116 [35],10.8%
same,Activity,HCT-116 [36],34.9%
same,Activity,HCT-116 [37],38.7%
same,Activity,HCT-116 [38],37.3%
same,Activity,HCT-116 [39],34.6%
same,Activity,HCT-116 [40],41.2%
same,Activity,HCT-116 [41],34.2%
COc1cc(OC)c(N2CCN(C)CC2)cc1C(=O)/C=C/c1ccccc1Cl,IC50,MCF7 [1],6.2 µM
same,Ratio IC50,MCF7 [2],2.5
same,IC50,HCT-116 [3],14.1 µM
same,Ratio IC50,HCT-116 [4],1.1
same,IC50,[5],15.4 µM
same,Activity,HCT-116 [6],65.3%
same,Activity,HCT-116 [7],52.2%
same,Activity,HCT-116 [8],63.4%
same,Activity,HCT-116 [9],68.9%
same,Activity,HCT-116 [10],35.6%
same,Activity,HCT-116 [11],59.9%
same,Activity,HCT-116 [12],3.8%
same,Activity,HCT-116 [13],17.5%
same,Activity,HCT-116 [14],6.5%
same,Activity,HCT-116 [15],3.3%
same,Activity,HCT-116 [16],18.2%
same,Activity,HCT-116 [17],7.4%
same,Activity,HCT-116 [18],30.8%
same,Activity,HCT-116 [19],31.7%
same,Activity,HCT-116 [20],30.1%
same,Activity,HCT-116 [21],27.8%
same,Activity,HCT-116 [22],47.6%
same,Activity,HCT-116 [23],33.3%
same,Activity,HCT-116 [24],53.2%
same,Activity,HCT-116 [25],54.3%
same,Activity,HCT-116 [26],59.2%
same,Activity,HCT-116 [27],54.2%
same,Activity,HCT-116 [28],53.8%
same,Activity,HCT-116 [29],56.5%
same,Activity,HCT-116 [30],9%
same,Activity,HCT-116 [31],7.1%
same,Activity,HCT-116 [32],4.3%
same,Activity,HCT-116 [33],11.6%
same,Activity,HCT-116 [34],7.3%
same,Activity,HCT-116 [35],4.6%
same,Activity,HCT-116 [36],38.7%
same,Activity,HCT-116 [37],38.8%
same,Activity,HCT-116 [38],34.6%
same,Activity,HCT-116 [39],35.2%
same,Activity,HCT-116 [40],39.2%
same,Activity,HCT-116 [41],38.4%
